Source: ChEMBL document CHEMBL1155165, “SB-431542, a transforming growth factor beta inhibitor, impairs Trypanosoma cruzi infection in cardiomyocytes and parasite cycle completion” (2007)
Active and inactive are the calls of the source. The rule behind the calls is not given here.

What was measured:
Trypanosoma cruzi [1] = experiment: Antitrypanosomal activity against Trypanosoma cruzi Y in mouse cardiomyocytes assessed as reduction of intracellular amastigotes at 10 uM by Giemsa staining; assay type: functional, organism-based
Outline: (§1)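 Primary mouse embryo cardiomyocytes were seeded at 1 × 10^5 cells/well for 24 h at 37°C in 5% CO2. Cells were pretreated for 1 h with 10 μM inhibitor or vehicle, and treatment was kept throughout. They were infected with Y strain trypomastigotes at 10:1 parasite:host. At 24, 48, 72 and 96 h postinfection cells were Bouin-fixed and Giemsa-stained. Parasites per infected cell were counted over 400 cells on two coverslips. Mean ± SD of three experiments.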

Trypanosoma cruzi [2] = experiment: Antitrypanosomal activity against Trypanosoma cruzi Y in mouse cardiomyocytes assessed as number of intracellular parasites per infected cell at 10 uM after 24 hrs postinfection by Giemsa staining; assay type: functional; outline: as §1
Trypanosoma cruzi [3] = experiment: Antitrypanosomal activity against Trypanosoma cruzi Y in mouse cardiomyocytes assessed as number of intracellular parasites per infected cell at 10 uM after 48 hrs postinfection by Giemsa staining; assay type: functional; outline: as §1
Trypanosoma cruzi [4] = experiment: Antitrypanosomal activity against Trypanosoma cruzi Y in mouse cardiomyocytes assessed as number of intracellular parasites per infected cell at 10 uM after 72 hrs postinfection by Giemsa staining; assay type: functional; outline: as §1
Trypanosoma cruzi [5] = experiment: Antitrypanosomal activity against Trypanosoma cruzi Y in mouse cardiomyocytes assessed as number of intracellular parasites per infected cell at 10 uM after 96 hrs postinfection by Giemsa staining; assay type: functional; outline: as §1
Trypanosoma cruzi [6] = experiment: Antitrypanosomal activity against Trypanosoma cruzi Y in mouse cardiomyocytes assessed as inhibition of trypomastigote release at 10 uM after 96 hrs; assay type: functional, organism-based
Outline: (§2)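 Cardiomyocytes were infected with Y strain trypomastigotes (10:1 parasite:host) and kept with or without 10 μM inhibitor throughout. Parasites released at 96 h postinfection were counted and reported as 10^4. Trypomastigotes were scored separately from nontrypomastigote forms (amastigotes plus epimastigote-like forms).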

Trypanosoma cruzi [7] = experiment: Antitrypanosomal activity against Trypanosoma cruzi Y in mouse cardiomyocytes assessed as number of trypomastigote release at 10 uM after 96 hrs; assay type: functional; outline: as §2
Trypanosoma cruzi [8] = experiment: Antitrypanosomal activity against Trypanosoma cruzi Y in mouse cardiomyocytes assessed as number of nontrypomastigote release at 10 uM after 96 hrs; assay type: functional; outline: as §2
Trypanosoma cruzi [9] = experiment: Antitrypanosomal activity against Trypanosoma cruzi Y in mouse cardiomyocytes assessed as induction of parasite apoptosis at 10 uM after 72 hrs postinfection by TUNEL method; assay type: functional
Outline: (§3)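 Y strain-infected cardiomyocytes were kept with or without 10 μM inhibitor, grown on coverslips. They were fixed in 4% paraformaldehyde for 20 min at 4°C and permeabilized with 0.1% Triton X-100 in 0.1% sodium citrate for 2 min at 4°C. TUNEL labelling ran 60 min at 37°C, followed by DAPI counterstain. The percentage of TUNEL-positive parasites was scored at 72 and 96 h postinfection by epifluorescence.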

Trypanosoma cruzi [10] = experiment: Antitrypanosomal activity against Trypanosoma cruzi Y in mouse cardiomyocytes assessed as induction of parasite apoptosis at 10 uM after 96 hrs postinfection by TUNEL method; assay type: functional; outline: as §3
C32 = experiment: Inhibition of TGFbeta signaling in mink C32 cells at 10 uM by luciferase based assay; assay type: functional, cell-based; conditions: Neovison vison
Outline: (§4)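 C32 cells are Mv1Lu mink lung cells stably carrying a PAI promoter-luciferase reporter. Cells were plated at 1 × 10^5/well in 5% FCS and switched to 0.1% FCS after 3 h. They were stimulated with TGF-β1 2 ng/ml or live Y strain trypomastigotes, 1 × 10^6 to 4 × 10^6 parasites, with or without 10 μM inhibitor. Luciferase (RLU) was read after 20 h. Mean ± SD of three experiments.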

Trypanosoma cruzi [11] = experiment: Inhibition of Trypanosoma cruzi Y infection-induced TGFbeta signaling in mink C32 cells at 10 uM by luciferase based assay; assay type: functional, organism-based; outline: as §4
Trypanosoma cruzi [12] = experiment: Inhibition of invasion of Trypanosoma cruzi Y in mouse embryo cardiomyocytes assessed as pathogen infection at 10 uM for 1 hr measured at 4 hrs postinfection; assay type: functional, organism-based
Outline: (§5)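 Mouse embryo cardiomyocytes were pretreated for 1 h with 10 μM inhibitor or left untreated. They were infected with Dm28c or Y strain trypomastigotes at 10:1 parasite:host. Cells were fixed at 4 h postinfection and Giemsa-stained. The percentage of infected cells was counted over 400 cells per slide on two coverslips. Control and treated cells were compared by t test.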

Cardiomyocyte = experiment: Inhibition of TGF-beta-1-induced Smad2 phosphorylation in mouse embryo cardiomyocytes at 10 uM by immunoblot; assay type: functional, cell-based
Outline: (§6)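 Mouse embryo cardiomyocytes were pretreated for 1 h with or without 10 μM inhibitor. They were then given 2 ng/ml TGF-β1 or T. cruzi Dm28c for 1 h. Cells were lysed in RIPA buffer, pH 8.0, and 20 μg lysate was run on 12% SDS-PAGE. Blots were probed for phospho-Smad2, with α-tubulin as loading control.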

Trypanosoma cruzi [13] = experiment: Inhibition of Trypanosoma cruzi Dm28C infection-induced Smad2 phosphorylation in mouse embryo cardiomyocytes at 10 uM by immunoblot; assay type: functional, organism-based; outline: as §6
Trypanosoma cruzi [14] = experiment: Inhibition of invasion of Trypanosoma cruzi Dm28C in mouse embryo cardiomyocytes assessed as pathogen infection at 10 uM for 1 hr measured at 4 hrs postinfection; assay type: functional, organism-based; outline: as §5

NC(=O)c1ccc(-c2nc(-c3ccccn3)c(-c3ccc4c(c3)OCO4)[nH]2)cc1 [SB-431542]
Activity (Trypanosoma cruzi [1]): Active
Activity (Trypanosoma cruzi [2]): 1.4
Activity (Trypanosoma cruzi [3]): 4.4
Activity (Trypanosoma cruzi [4]): 38
Activity (Trypanosoma cruzi [5]): 58
Activity (Trypanosoma cruzi [6]): Active
Activity (Trypanosoma cruzi [7]): 19
Activity (Trypanosoma cruzi [8]): 53
Activity (Trypanosoma cruzi [9]): 47.9%
Activity (Trypanosoma cruzi [10]): 26.5%
Activity (C32): Active
Activity (Trypanosoma cruzi [11]): Active
Activity (Trypanosoma cruzi [12]): Active
Activity (Cardiomyocyte): Active
Activity (Trypanosoma cruzi [13]): Active
Activity (Trypanosoma cruzi [14]): Active
